Source: PubChem
UBC13 inh: UBC13 polyubiquitin chain formation inhibitors, primary screen, biochemical, TR-FRET, uHTS | inhibition, % at 20 µM | 330,000 compounds, 0.47% hits | AID 485273, 2010; in the data active = inhibition above about 45%, passing the limit was not always enough; inconclusive = no clear call, values can overlap the other calls
Target sequence (P61088 whole entry, looked up): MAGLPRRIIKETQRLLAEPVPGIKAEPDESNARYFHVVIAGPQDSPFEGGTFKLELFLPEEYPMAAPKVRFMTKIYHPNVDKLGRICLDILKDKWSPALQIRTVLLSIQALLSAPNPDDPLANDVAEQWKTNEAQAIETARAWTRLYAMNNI
pCIP destab: p/CIP-EGFP fusion destabilizers, primary screen, fluorescence, F442A cells | 16 h | decrease of EGFP signal, % at 10 µM | Q05BA5 | AID 1984, 2009 | 290,000 compounds, 0.01% hits;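 active = EGFP signal decrease of at least 30% at 10 µM or well 3 SD below plate mean, unless failing retest; inactive = the rest, including hits failing retest or dose response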
AI-2 QS modul: Vibrio harveyi AI-2 quorum sensing modulators, primary screen, JMH597 strain, luminescence/OD600 ratio; Vibrio harveyi JMH597 AI-2 luminescence/OD600 ratio, 9 h; stronger effect = lower value; strain lacks LuxN and CqsS sensors; 0 = neutral-control median; activity change, % at 7.5 µM; 300,000 compounds, 0.4% hits; AID 2094, 2009; in the data active = activity change below about -75%, passing the limit was not always enough; inconclusive = no clear call, values can overlap the other calls;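 note: luminescence divided by OD600 gain over 9 h not by final OD600 alone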
T cruzi inh: inhibitors of intracellular T. cruzi growth, primary screen, luminescence, NIH3T3 host cells. T. cruzi beta-gal in NIH3T3, 90 h. 300,000 compounds, 1.4% hits. inhibition, % (test concentration not listed);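 active = mean inhibition across valid replicates above about 55%, limit read from the data; inconclusive = mean below that limit but half or more replicates reach it; inactive = mean below it, under half of replicates reach it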;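 note: signal also drops with host cell toxicity which is not excluded here; higher percent means less beta-gal luminescence so fewer parasites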
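Assay system: NIH/3T3 fibroblasts plus reporter T. cruzi. Amount: NIH/3T3 cells, 5,000 per well. Buffer or medium: DMEM, 2% fetal bovine serum. Doses: compound pinned at 50 nL/well, DMSO. Schedule: ≥90 h infection period, 3 h prior cell attachment. Signal: luminescent β-galactosidase signal after 60 min lysis. Read-out: parasite load inhibition, %.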
PP1 inh: PP1-alpha phosphatase inhibitors, primary screen, counter-screen for PP5 inhibitor project, biochemical, fluorescence, OMFP substrate, single point; purified PP1alpha; inhibition, % at 6.7 µM; Serine/threonine-protein phosphatase PP1-alpha catalytic subunit (Homo sapiens), P62136; 320,000 compounds, 0.9% hits;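 active = inhibition above the mean inhibition of all tested compounds plus 3 SD, computed separately for each screening campaign, cut at about 15% in these data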
Target sequence (P62136 whole entry, looked up): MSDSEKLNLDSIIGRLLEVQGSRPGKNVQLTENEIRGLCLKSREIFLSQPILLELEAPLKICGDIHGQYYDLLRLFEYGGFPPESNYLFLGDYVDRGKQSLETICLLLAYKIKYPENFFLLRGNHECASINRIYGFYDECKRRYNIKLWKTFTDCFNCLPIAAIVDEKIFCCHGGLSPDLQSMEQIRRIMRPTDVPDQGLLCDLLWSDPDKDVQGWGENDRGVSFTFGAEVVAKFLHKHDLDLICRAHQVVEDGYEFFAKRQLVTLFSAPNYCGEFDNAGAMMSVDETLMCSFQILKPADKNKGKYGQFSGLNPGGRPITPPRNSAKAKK
Large screens that a line does not name were inactive. An excerpt weighted towards active compounds, which were near 2.8% of everything screened.

O=C(NC1CCCC1)C(c1ccncc1)N(CCCN1CCOCC1)C(=O)c1ccc(-c2ccccc2)[nH]1 (stereo unspecified)	none
CCOC(=O)c1c(-c2cccs2)csc1NC(=O)COC(=O)c1c(C)noc1C	none
CCc1ccc(C(=O)COC(=O)c2n[nH]c3ccccc23)cc1	AI-2 QS modul -78
COCc1cc(CN2CCCC(C(=O)Nc3cccc(-n4cnnn4)c3)C2)ccc1OC (stereo unspecified)	T cruzi inh 70
COc1cccc(C(=O)NC2CCN(C(=O)N3c4ccccc4Sc4ccccc43)CC2)c1	T cruzi inh 70
COc1ccc(/C=C/C(=O)Nc2ccc(N3CCOCC3)cc2)cc1	none (no result: UBC13 inh)
Cc1ccccc1N=Nc1ccc(O)c2ncccc12	none (no result: UBC13 inh)
COc1ccc2[nH]c(C(=O)N3CCCN(Cc4ccc(F)cc4)CC3)cc2c1	T cruzi inh 60
Cc1ccc(C(=O)NC2CC(=O)N(c3ccc4c(c3)OCCO4)C2)cc1[N+](=O)[O-] (stereo unspecified)	none (no result: pCIP destab)
CC(=O)n1cc(N(C(=O)CCl)c2ccc(Cl)cc2)c2ccccc21	T cruzi inh 65.6 (no result: AI-2 QS modul)
CC(=O)NC(=S)Nc1ccc(S(=O)(=O)N(C)Cc2ccccc2)cc1	T cruzi inh 68
Nc1nonc1C(=O)NCCN=Cc1cc(Cc2ccccc2)cc(Br)c1O	AI-2 QS modul -149
O=C(Cn1cnc2cc([N+](=O)[O-])ccc2c1=O)Nc1ccc2c(c1)OCO2	T cruzi inh 55
OC(COc1ccc(F)cc1Cl)CN1CCC(Cc2ccccc2)CC1 (stereo unspecified)	T cruzi inh 63
O=C(CN1CCSC1=O)N1CCN(S(=O)(=O)c2ccc(F)cc2)CC1	none (no result: pCIP destab, AI-2 QS modul, T cruzi inh, PP1 inh)
Cc1ccc(C#CC[N+](C)(C)CC#Cc2ccccc2)cc1	T cruzi inh 57
CC12CCC(C(=O)NCc3ccccc3)(OC1=O)C2(C)C (stereo unspecified)	none
COc1ccc(C(=O)COC(=O)c2sc(C)nc2C)cc1Cl	none (no result: pCIP destab, AI-2 QS modul, T cruzi inh)
Cc1ccc(C)c(OCCCN2CCc3ccccc3C2)c1	none
O=C(NCc1ccco1)c1cccc2c1C(=O)c1ccc(N3CCCC3)cc1S2(=O)=O	none (no result: pCIP destab, AI-2 QS modul, T cruzi inh, PP1 inh)
CCOC(=O)C1(CCOc2ccccc2)CCN(Cc2ccc(-n3cccn3)cc2)CC1	none
Cc1ccc(-c2nc(C#N)c(N3CCC(C(N)=O)CC3)o2)cc1	none
CN1/C(=C/c2cccc[n+]2C)Sc2ccccc21	T cruzi inh 63.2
N#Cc1c(C(F)(F)F)cc(-c2ccco2)nc1SCc1ccccn1	none
CCOC(=O)CC[C@H](NC(=O)Cn1cnc2c(OCc3ccccc3)ncnc21)C(=O)OCC	none (no result: pCIP destab, AI-2 QS modul, T cruzi inh, PP1 inh)
CCOc1cc(C)c(C(C)C)cc1S(=O)(=O)N1CC(C)OC(C)C1 (stereo unspecified)	none
CC1=C(C(=O)Nc2cc(C(=O)N3CCN(c4cccc(C)c4C)CC3)ccc2C)SCCO1	none
O=c1c2cc(Cl)ccc2nc(-c2ccc([N+](=O)[O-])cc2)n1O	AI-2 QS modul -82.9
CCc1ccc(-n2cc(-c3ccc(F)cc3)[n+]3c2SCCC3)cc1	T cruzi inh 56.3
COc1ccc(CN2CCCC(CNC(=O)c3ccc(F)cc3)C2)c(C)c1C (stereo unspecified)	T cruzi inh 71
CCOC(=O)C1CCCN(Cc2ccc(OCc3ccccc3)c(OC)c2)C1 (stereo unspecified)	T cruzi inh 63
Cc1cccc(N2CCN(CC(=O)N(C3CCCC3)C3CCS(=O)(=O)C3)CC2)c1C (stereo unspecified)	none (no result: pCIP destab, AI-2 QS modul, T cruzi inh)
CCC(=O)Nc1ccc(C(=O)OCc2ccccc2Cl)cc1	T cruzi inh 61
CC1CCN(CCCNc2cc(NCCO)c([N+](=O)[O-])c3nonc23)CC1	none
Cc1ccc(C(=O)Nc2nnc(-c3ccco3)o2)cc1	none
COc1ccc(-n2ncc(N(C)n3cccc3)c(Cl)c2=O)cc1	none (no result: T cruzi inh)
Cc1ccc2cc(C(c3nnnn3C3CCCC3)N(Cc3ccco3)Cc3cccs3)c(=O)[nH]c2c1 (stereo unspecified)	T cruzi inh 63
Cc1c(C)c2cccnc2c2ncccc12	PP1 inh 16.4 (no result: pCIP destab, AI-2 QS modul, T cruzi inh)
CCCNC1=C(N(C(C)=O)c2cccc(F)c2)C(=O)c2ccccc2C1=O	T cruzi inh 54.8 (no result: UBC13 inh)
CN1CCc2nc(SCC(=O)Nc3cccc(F)c3)c(C#N)c(-c3cccs3)c2C1	T cruzi inh 55
CN1CCN(Cc2ccc(Sc3ccc(Cl)cc3)c([N+](=O)[O-])c2)CC1	T cruzi inh 66.2
CNc1nc(N/N=C/c2cc3c(cc2[N+](=O)[O-])OCO3)nc(Nc2ccccc2)n1	T cruzi inh 72
Cc1cc(CN2CCN(CCC#N)CC2)c(O)c(C2(C)CCCCC2)c1	T cruzi inh 55 (no result: AI-2 QS modul)
CC(C)(C)C(=O)CSc1nc2c(c(-c3cccs3)c1C#N)CCC2	none
Cc1ccccc1OCCC(=O)Nc1ccc(S(=O)(=O)N(C)C2CCN(C)CC2)cc1	T cruzi inh 58.4 (no result: pCIP destab)
COc1cccc(CN2C(=O)[C@@H]3Cc4c([nH]c5ccccc45)C(C)(C)N3C2=O)c1	none (no result: pCIP destab)
O=C(c1ccco1)N1CCN(C(=S)Nc2ccccc2C(F)(F)F)CC1	none
O=C(Cc1ccc(Cl)cc1)NCC(=O)N1CCN(Cc2ccccc2)CC1	none
COc1cc(C2NC(=O)NC(c3ccccc3)=C2C(C)=O)cc([N+](=O)[O-])c1O (stereo unspecified)	none
Cc1c(Cl)ccc2sc(NC(=O)CN3C(=O)c4ccccc4C3=O)nc12	AI-2 QS modul -94.8
C[C@H](CO)N1C[C@H](C)[C@@H](CN(C)Cc2ccc3c(c2)OCO3)Oc2c(NC(=O)Cc3ccccc3)cccc2C1=O	none (no result: pCIP destab, AI-2 QS modul, T cruzi inh, PP1 inh)
O=C(N=Nc1c(O)[nH]c2ccccc12)c1cccs1	none
C/C(=N\Nc1nccnc1Cl)c1ccc(O)c(C)c1	none
O=C(CN1CCC(c2nc3ccccc3s2)CC1)NCc1ccccc1	T cruzi inh 64.3
Cn1cccc1C(=O)NC(=O)COC(=O)CCNS(=O)(=O)c1ccc(Cl)cc1	none (no result: pCIP destab, AI-2 QS modul, T cruzi inh, PP1 inh)
COCCOc1cc(NC(=O)c2sccc2Oc2ccc([N+](=O)[O-])cc2F)c(Cl)cc1Cl	none
CN=c1c([N+](=O)[O-])nn(-c2ccc3c(c2)OCCO3)n1O	T cruzi inh 61
O=[N+]([O-])c1c(Nc2ccccc2O)ccc2nonc12	none
CC(C)(C)n1nc2c(c1NC(=O)c1ccc(C(F)(F)F)cc1)CS(=O)(=O)C2	none
Cc1cccc(NC(=O)CCNC(=O)c2ccc(Br)cc2)c1C	none (no result: UBC13 inh, PP1 inh)
CC(C)Cn1nc(NS(=O)(=O)c2cccc3nonc23)c2cc3ccccc3nc21	none
CN(C)CCCSc1nc2ccccc2s1	T cruzi inh 71
Cn1c(=O)c2c(nc(Cl)n2CCOc2ccccc2)n(C)c1=O	PP1 inh 16
C[C@@H]1NS(=O)(=O)[C@H]2C[C@@H]3C=C[C@]2(O3)[C@H]1OC(=O)c1ccc(C(C)(C)C)cc1	none (no result: pCIP destab, AI-2 QS modul, T cruzi inh)
